According to ChEMBL document CHEMBL1649547, “Telavancin disrupts the functional integrity of the bacterial membrane through targeted interaction with the cell wall precursor lipid II” (Antimicrob Agents Chemother, 2009):
Converted amounts (≈) assume the structure as drawn. The source made the active and inactive calls. No cut-off for these calls is given here.

Key:
[1] = test system: Staphylococcus aureus; assay: Antibacterial activity against Staphylococcus aureus assessed as induction of bacterial membrane depolarization at 8 ug/ml by flow cytometry; type: functional
How it was run: (§1)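 Membrane potential was measured with DiOC2(3) flow cytometry. Early-exponential cultures (A625 = 0.3) in cation-adjusted MHB were diluted to 106 CFU/ml and dosed in 5-ml aliquots at 37°C with shaking. Samples were stained 5 min with 30 µM DiOC2(3) (final). 5,000 events per sample were collected. The red/green fluorescence ratio was gated against a CCCP-depolarized population. The endpoint was 90 min unless noted.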

[2] = test system: Staphylococcus aureus; assay: Antibacterial activity against Staphylococcus aureus; type: functional
How it was run: (§2)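 MIC determined with commercially manufactured dry-form panels; the organisms were grown in cation-adjusted Mueller-Hinton II broth.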

[3] = test system: Staphylococcus aureus; assay: Antibacterial activity against daptomycin-nonsusceptible Staphylococcus aureus MED2034; type: functional; how it was run: as §2
[4] = test system: Staphylococcus aureus; assay: Antibacterial activity against Staphylococcus aureus grown in MHB medium assessed as induction of bacterial membrane depolarization at 2 to 32 ug/ml by flow cytometry; type: functional, organism-based
How it was run: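 MHB-grown S. aureus either kept in MHB or washed and resuspended in cation-containing PBS, then equilibrated 10 min at 37°C before telavancin 2–32 µg/ml. Time course of depolarization measured by DiOC2(3) flow cytometry (final 30 µM, 5 min stain, red/green ratio). Three independent experiments.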

[5] = test system: Staphylococcus aureus; assay: Antibacterial activity against Staphylococcus aureus assessed as induction of bacterial membrane depolarization at 8 ug/ml by flow cytometry in presence of 0.05 mM D-Ala-D-Ala; type: functional
How it was run: (§3)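 S. aureus at 10^6 CFU/ml in MHB at 37°C. dKAA tripeptide (0.05, 0.5 or 5 mM) added before telavancin (8 or 32 µg/ml), 60 min reading. DiOC2(3) staining (final 30 µM, 5 min), flow cytometry of 5,000 events, red/green fluorescence ratio; depolarized gate defined with CCCP-treated cells.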

[6] = test system: Staphylococcus aureus; assay: Antibacterial activity against Staphylococcus aureus assessed as induction of bacterial membrane depolarization at 8 ug/ml by flow cytometry in presence of 0.5 mM D-Ala-D-Ala; type: functional; how it was run: as §3
[7] = test system: Staphylococcus aureus; assay: Antibacterial activity against Staphylococcus aureus assessed as induction of bacterial membrane depolarization at 8 ug/ml by flow cytometry in presence of 5 mM D-Ala-D-Ala; type: functional; how it was run: as §3
[8] = test system: Staphylococcus aureus; assay: Antibacterial activity against methicillin-resistant Staphylococcus aureus ATCC 33591; type: functional; how it was run: as §2
[9] = test system: Staphylococcus aureus; assay: Antibacterial activity against Staphylococcus aureus assessed as induction of bacterial membrane depolarization by flow cytometry; type: functional, organism-based
How it was run: (§4)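 S. aureus ATCC 29213 grown in MHB at 37°C to A625 = 0.3, diluted to 10^6 CFU/ml in MHB. Compound added to 5 ml aliquots, shaking water bath at 37°C, usually 90 min endpoint. Samples mixed 1:1 with DiOC2(3) (final 30 µM) and stained 5 min. Flow cytometry of 5,000 events, red/green ratio; depolarized gate set from CCCP. IC50 from four-parameter sigmoidal fit.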

[10] = test system: Staphylococcus aureus; assay: Antibacterial activity against vancomycin-intermediate Staphylococcus aureus ATCC 700699 assessed as induction of bacterial membrane depolarization at 32 ug/ml by flow cytometry; type: functional
How it was run: (§5)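 Strains with resistance phenotypes tested in the DiOC2(3) flow-cytometric depolarization assay. Cells at 10^6 CFU/ml in MHB at 37°C, dye final 30 µM, 5 min stain, 5,000 events, red/green ratio. Percent depolarization followed over time.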

[11] = test system: Staphylococcus aureus; assay: Antibacterial activity against heterogeneous vancomycin-intermediate Staphylococcus aureus ATCC 700698 assessed as induction of bacterial membrane depolarization at 32 ug/ml by flow cytometry; type: functional; how it was run: as §5
[12] = test system: Staphylococcus aureus; assay: Antibacterial activity against daptomycin-nonsusceptible Staphylococcus aureus MED2034 assessed as induction of bacterial membrane depolarization at 32 ug/ml by flow cytometry; type: functional; how it was run: as §1
[13] = test system: Staphylococcus aureus; assay: Antibacterial activity against vancomycin-intermediate Staphylococcus aureus ATCC 700699; type: functional; how it was run: as §2
[14] = test system: Staphylococcus aureus; assay: Antibacterial activity against heterogeneous vancomycin-intermediate Staphylococcus aureus ATCC 700698; type: functional
[15] = test system: Staphylococcus aureus; assay: Antibacterial activity against Staphylococcus aureus in presence of 0.05 mM D-Ala-D-Ala; type: functional
[16] = test system: Staphylococcus aureus; assay: Antibacterial activity against Staphylococcus aureus in presence of 0.5 mM D-Ala-D-Ala; type: functional
[17] = test system: Staphylococcus aureus; assay: Antibacterial activity against Staphylococcus aureus in presence of 5 mM D-Ala-D-Ala; type: functional
[18] = test system: Staphylococcus aureus; assay: Antibacterial activity against Staphylococcus aureus assessed as induction of bacterial membrane depolarization at 32 ug/ml by flow cytometry; type: functional; how it was run: as §4
[19] = test system: Staphylococcus aureus; assay: Antibacterial activity against Staphylococcus aureus assessed as induction of bacterial membrane depolarization at 32 ug/ml by flow cytometry in presence of 0.05 mM D-Ala-D-Ala; type: functional; how it was run: as §3
[20] = test system: Staphylococcus aureus; assay: Antibacterial activity against Staphylococcus aureus assessed as induction of bacterial membrane depolarization at 32 ug/ml by flow cytometry in presence of 0.5 mM D-Ala-D-Ala; type: functional; how it was run: as §3
[21] = test system: Staphylococcus aureus; assay: Antibacterial activity against Staphylococcus aureus assessed as induction of bacterial membrane depolarization at 32 ug/ml by flow cytometry in presence of 5 mM D-Ala-D-Ala; type: functional; how it was run: as §3
[22] = test system: Staphylococcus aureus; assay: Inhibition of bacterial cell wall precursor lipid 2 synthesis in Staphylococcus aureus assessed as induction of membrane depolarization at 32 ug/ml by flow cytometry in presence of fosfomycin; type: functional; parameters: scale not given: the % may be the effect or the level left
How it was run: (§6)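 Cells then exposed to telavancin 32 µg/ml for 15 min (nisin 2 µg/ml, 5 min). DiOC2(3) flow cytometry. Percent depolarization expressed relative to samples without pretreatment.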

[23] = test system: Staphylococcus aureus; assay: Inhibition of bacterial cell wall precursor lipid 2 synthesis in Staphylococcus aureus assessed as induction of membrane depolarization at 32 ug/ml by flow cytometry in presence of D-cycloserine; type: functional; parameters: scale not given: the % may be the effect or the level left; how it was run: as §6
[24] = test system: Staphylococcus aureus; assay: Inhibition of bacterial cell wall precursor lipid 2 synthesis in Staphylococcus aureus assessed as induction of membrane depolarization at 32 ug/ml by flow cytometry in presence of bacitracin; type: functional; parameters: scale not given: the % may be the effect or the level left; how it was run: as §6
[25] = test system: Cell membrane; assay: Binding affinity to cell membrane of Staphylococcus aureus grown in MHB medium at 8 ug/ml by scintillation counting relative to control
How it was run: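 S. aureus at 10^8 CFU/ml in MHB or PBS at 37°C, exposed to [14C]telavancin 8 µg/ml over 2 h. At each time point, cells collected on 0.2-µm filter plate, dried overnight at 37°C, and scintillation counted. Three independent experiments.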

[26] = test system: Staphylococcus aureus; assay: Antibacterial activity against Staphylococcus aureus assessed as induction of bacterial cell lysis at 8 to 32 ug/ml by spectrophotometry; type: functional, organism-based
How it was run: (§7)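 S. aureus ATCC 33591 grown in MHB to early exponential phase (A625 = 0.3). 5 ml aliquots treated at final concentration, shaking water bath at 37°C. Turbidity read by spectrophotometer. Lysis also scored by microscopy: intact cells dark, lysed cells transparent; imaged at 0, 2 and 6 h, at least 30 cells per condition. Lysostaphin as lysis control. Three independent experiments.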

[27] = test system: Staphylococcus aureus; assay: Antibacterial activity against Staphylococcus aureus assessed as bacterial count at 8 to 32 ug/ml by turbidity assay; type: functional; how it was run: as §7
[28] = test system: Staphylococcus aureus; assay: Antibacterial activity against Staphylococcus aureus assessed as change in cellular membrane integrity at 8 to 32 ug/ml up to 6 hrs by spectrophotometry; type: functional, organism-based; how it was run: as §7
[29] = test system: Staphylococcus aureus; assay: Antibacterial activity against Staphylococcus aureus assessed as induction of bacterial cell lysis at 8 to 32 ug/ml by turbidity assay; type: functional, organism-based
How it was run: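 S. aureus ATCC 33591 was grown in cation-adjusted MHB to early exponential phase (A625 = 0.3). 5-ml aliquots received compound at the final concentration and were incubated in a shaking 37°C water bath. Lysis was followed by turbidity. Cells were also imaged by microscopy at 0, 2 and 6 h, scoring at least 30 cells per condition. Lysostaphin served as the lysis control. Means ± SD of three independent experiments.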

`CCCCCCCCCCNCCN[C@@]1(C)C[C@H](O[C@H]2[C@H](Oc3c4cc5cc3Oc3ccc(cc3Cl)[C@H](O)[C@@H](NC(=O)O)C(=O)N[C@@H](CC(N)=O)C(=O)N[C@H]5C(=O)N[C@H]3C(=O)N[C@H](C(=O)N[C@H](C(=O)O)c5cc(O)c(CNCP(=O)(O)O)c(O)c5-c5cc3ccc5O)[C@H](O)c3ccc(c(Cl)c3)O4)O[C@H](CO)[C@@H](O)[C@@H]2O)O[C@@H](C)[C@H]1O` gave an Activity [1] of 35% and an MIC [2] of 8 µg/mL (≈ 4.78 µM).
`CCCCCCCCCC(=O)N[C@@H](Cc1c[nH]c2ccccc12)C(=O)N[C@H](CC(N)=O)C(=O)N[C@@H](CC(=O)O)C(=O)N[C@@H]1C(=O)NCC(=O)N[C@@H](CCCN)C(=O)N[C@@H](CC(=O)O)C(=O)N[C@H](C)C(=O)N[C@@H](CC(=O)O)C(=O)NCC(=O)N[C@H](CO)C(=O)N[C@@H]([C@H](C)CC(=O)O)C(=O)N[C@@H](CC(=O)c2ccccc2N)C(=O)O[C@@H]1C` gave an MIC [3] of 4 µg/mL (≈ 2.47 µM).
For `CCCCCCCCCCO` [DECANOL], the MIC [2] was 128 µg/mL (≈ 809 µM) and the Activity [4] was “Active”.
`CCCCCCCCCCNCCN[C@@]1(C)C[C@H](O[C@H]2[C@H](Oc3c4cc5cc3Oc3ccc(cc3Cl)[C@@H](O)[C@@H](NC(=O)[C@@H](CC(C)C)NC)C(=O)N[C@@H](CC(N)=O)C(=O)N[C@H]5C(=O)N[C@H]3C(=O)N[C@H](C(=O)N[C@H](C(=O)O)c5cc(O)c(CNCP(=O)(O)O)c(O)c5-c5cc3ccc5O)[C@H](O)c3ccc(c(Cl)c3)O4)O[C@H](CO)[C@@H](O)[C@@H]2O)O[C@@H](C)[C@H]1O` [TELAVANCIN] gave an Activity [5] of 33%, an Activity [6] of 17% and an Activity [7] of 7%. It also gave an MIC [8] of at most 0.5 µg/mL, an Activity [1] of 49% and an MIC [2] of 0.25 µg/mL (≈ 0.142 µM). For the same compound, the Activity [9] was “Dose-dependent effect”, the IC50 [9] was 3.6 µg/mL (≈ 2.05 µM) and the Activity [10] was 61%. It also gave an Activity [11] of 78%, an Activity [12] of 77% and an MIC [13] of 0.5 µg/mL (≈ 0.285 µM). For the same compound, the MIC [14] was at most 0.5 µg/mL, the MIC [3] was at most 0.5 µg/mL and the MIC [15] was 0.5 µg/mL. The MIC [16] was 1 µg/mL, the MIC [17] was 4 µg/mL and the Activity [18] was 94%. The Activity [19] was 68%, the Activity [20] was 19% and the Activity [21] was 14%. The Activity [22] was 29%, the Activity [23] was 38% and the Activity [24] was 27%. The Activity [4] was “Active”, the fold change (FC) [25] was 2.8 and the Activity [26] was “inactive”. The log10CFU/ml [27] was 3 and the Activity [28] was “inactive”.
For `CN[C@H](CC(C)C)C(=O)N[C@H]1C(=O)N[C@@H](CC(N)=O)C(=O)N[C@H]2C(=O)N[C@H]3C(=O)N[C@H](C(=O)N[C@H](C(=O)O)c4cc(O)cc(O)c4-c4cc3ccc4O)[C@H](O)c3ccc(c(Cl)c3)Oc3cc2cc(c3O[C@@H]2O[C@H](CO)[C@@H](O)[C@H](O)[C@H]2O[C@H]2C[C@](C)(N)[C@H](O)[C@H](C)O2)Oc2ccc(cc2Cl)[C@H]1O` [VANCOMYCIN], the IC50 [9] was over 96 µg/mL, the MIC [13] was 8 µg/mL (≈ 5.52 µM) and the Activity [29] was “inactive”.
